# Results taken from ChEMBL document CHEMBL1122741, “Substituted 5,6-dihydrofuro[3,2-f]-1,2-benzisoxazole-6-carboxylic acids: high-ceiling diuretics with uricosuric activity” (J Med Chem, 1984).
# The source made the active and inactive calls. No cut-off for these calls is given here.
# Experiments:
# Mus musculus [1] = assay: ED6 (natriuretic potency) is the oral dose(mg/kg) required to produce an excretion of 6 milliequivalents of Na+per kilogram during 0-4 hr in male mice (Highest dose tested was 50 mg/kg); assay type: functional
# Summary of the method: (§1)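 Male mice, 16-30 g, fed ad libitum beforehand. Compound in 0.2% hydroxypropylmethylcellulose given po at 10 mL/kg, then 0.9% saline po at 3% of body weight. Five mice pooled per metabolism cage, four cages per dose. Combined urine collected 0-4 h and assayed for Na+, K+, Cl-, uric acid as mequiv/kg per cage. ED6 from regression of Na+ against log dose.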
# Canis familiaris [2] = species on record: Canis familiaris; assay: urate excreted in female dogs during 0-6 hr; assay type: ADME, organism-based, Canis lupus familiaris; conditions: dog, in vivo
# Summary of the method: (§2)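 Conscious female dogs dosed at 3 mg/kg po, except one reference at 10 mg/kg, one dose per dog. Urine collected to 6 h and centrifuged; heparinized venous plasma taken at each collection. Na+ and urate measured by standard methods, mean ± SEM over 0-6 h. Compared with vehicle by ANOVA/Duncan's test or unpaired t test.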
# Mus musculus [3] = assay: Na+ excretion mequiv /kg in saline-loaded mice administered at a dose 10 […] perorally; assay type: ADME, organism-based; conditions: in vivo, po
# Summary of the method: (§3)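 Saline-loaded male mice, 16-30 g. Compound po in 0.2% hydroxypropylmethylcellulose at 10 mL/kg, vehicle alone for controls, followed by 0.9% saline po at 3% of body weight. Doses were 0.3-250 mg/kg po. Five mice per metabolism cage, four cages per dose, pooled urine collected for 4 h. Na+ reported as mean ± SEM mequiv/kg; ANOVA with Duncan's test or unpaired t test against control.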
# Mus musculus [4] = assay: Na+ excretion mequiv /kg in saline-loaded mice administered at a dose 2 […] perorally; assay type: ADME, organism-based; conditions: in vivo, po; summary of the method: as §3
# Rattus norvegicus [5] = assay: ED2(natriuretic potency) is the oral dose(mg/kg) required to produce an excretion of 2 milliequivalents of Na+per kilogram during 0-4 hr in female rats (Highest dose tested was 100 mg/kg); assay type: functional
# Summary of the method: (§4)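 Female Sprague-Dawley rats, 175-225 g, on sucrose and water for 18 h, given 5 mg DOCA sc 2 h before dosing. Compound in 0.2% methylcellulose given by gavage at 2 mL/kg, then a 30 mL/kg load of 0.34% NaCl/0.69% KCl. Individual metabolism cages, urine collected 0-4 h for Na+, K+, Cl-. Two-stage two-dose screen at 2 rats/dose, then at least four doses at 4 rats/dose. ED2 taken from regression of Na+ excretion against log dose.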
# Mus musculus [6] = assay: Na+ excretion mequiv /kg in saline-loaded mice administered at a dose 50 […] perorally; assay type: ADME, organism-based; conditions: in vivo, po; summary of the method: as §3
# Canis familiaris [7] = assay: ED5(natriuretic potency) is the oral dose(mg/kg) required to produce an excretion of 5 milliequivalents of Na+per kilogram during 0-6 hr in female dogs (Highest dose tested was 30 mg/kg); assay type: functional, Canis lupus familiaris
# Summary of the method: (§5)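 Female dogs, conscious, one oral dose per dog per experiment. Urine collected and centrifuged; venous plasma drawn at each collection time. Samples assayed for Na+, K+, Cl-, urate and glucose by standard methods. Cumulative Na+ output expressed as mequiv/kg over 6 h, at least two dogs/dose. ED5 read from regression of Na+ excretion against log dose.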
# [8] = urate excreted in 4 Cebus monkey''s during 0-6 hr; assay type: ADME; conditions: in vivo
# Summary of the method: (§6)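 Male and female Cebus monkeys, 4-6 per group, fasted for 6 h after dosing, water ad libitum. 20 mg/kg in 0.2% hydroxypropylmethylcellulose at 1.0 mL/kg by nasogastric tube, then water load of 5% body weight. Urine collected in metabolism pans at 2, 6 and 24 h and assayed for uric acid. Urate in mg/kg over 0-6 h, mean ± SEM.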
# Canis familiaris [9] = assay: Na+ excretion mequiv /kg in conscious female dogs administered perorally during 0-6 hr; assay type: ADME, organism-based, Canis lupus familiaris; conditions: dog, in vivo, po; summary of the method: as §2
# Mus musculus [10] = assay: Na+ excretion mequiv[…] in saline-loaded mice administered at a dose 10 […] perorally* -significantly different from control(p<0.05) and Duncan's test; assay type: ADME, organism-based; conditions: in vivo, po; summary of the method: as §3
# Mus musculus [11] = assay: Na+ excretion mequiv[…] in saline-loaded mice administered at a dose 10 […] perorally; assay type: ADME, organism-based; conditions: in vivo, po; summary of the method: as §3
# Mus musculus [12] = assay: Na+ excretion mequiv/kg in saline-loaded mice administered at a dose 2 […] perorally; assay type: ADME, organism-based; conditions: in vivo, po; summary of the method: as §3
# Mus musculus [13] = assay: ED6 (natriuretic potency) is the oral dose(mg/kg) required to produce an excretion of 6 milliequivalents of Na+per kilogram during 0-4 hr in male mice (Highest dose tested was 50 mg/kg); Inactive; assay type: functional, organism-based; set-up: dose 50 mg/kg; summary of the method: as §1
# Mus musculus [14] = assay: Na+ excretion mequiv/kg in saline-loaded mice administered at a dose 30 […] perorally; assay type: ADME, organism-based; conditions: in vivo, po; summary of the method: as §3
# Mus musculus [15] = assay: Na+ excretion mequiv/kg in saline-loaded mice administered at a dose 3 […] perorally; assay type: ADME, organism-based; conditions: in vivo, po; summary of the method: as §3
# Canis familiaris [16] = assay: ED5(natriuretic potency) is the oral dose(mg/kg) required to produce an excretion of 5 milliequivalents of Na+per kilogram during 0-6 hr in female dogs (Highest dose tested was 30 mg/kg); Inactive; assay type: functional, organism-based; set-up: dose 30 mg/kg; conditions: Canis lupus familiaris; summary of the method: as §5
# Mus musculus [17] = assay: Na+ excretion mequiv/kg in saline-loaded mice administered at a dose 10 […] perorally; assay type: ADME, organism-based; conditions: in vivo, po; summary of the method: as §3
# Mus musculus [18] = assay: Na+ excretion mequiv/kg in saline-loaded mice administered at a dose 250 […] perorally; assay type: ADME, organism-based; conditions: in vivo, po; summary of the method: as §3
# Canis familiaris [19] = assay: Na+ excretion mequiv/kg in 6 conscious female dogs administered perorally during 0-6 hr; assay type: ADME, organism-based, Canis lupus familiaris; conditions: dog, in vivo, po; summary of the method: as §2
# Mus musculus [20] = assay: Na+ excretion mequiv/kg in saline-loaded mice administered at a dose 50 […] perorally; assay type: ADME, organism-based; conditions: in vivo, po; summary of the method: as §3
# Canis familiaris [21] = species on record: Canis familiaris; assay: urate excreted in 6 female dogs during 0-6 hr; assay type: ADME, organism-based, Canis lupus familiaris; conditions: dog, in vivo; summary of the method: as §2
# Rattus norvegicus [22] = assay: ED2(natriuretic potency) is the oral dose(mg/kg) required to produce an excretion of 2 milliequivalents of Na+per kilogram during 0-4 hr in female rats (Highest dose tested was 100 mg/kg); Inactive; assay type: functional, organism-based; set-up: dose 100 mg/kg; summary of the method: as §4
# Mus musculus [23] = assay: Na+ excretion mequiv/kg in 4 saline-loaded mice administered at a dose 50 […] perorally; assay type: ADME, organism-based; conditions: in vivo, po; summary of the method: as §3
# Canis familiaris [24] = species on record: Canis familiaris; assay: urate excreted in 4 female dogs during 0-6 hr; assay type: ADME, organism-based, Canis lupus familiaris; conditions: dog, in vivo; summary of the method: as §2
# Canis familiaris [25] = assay: Na+ excretion mequiv/kg in 4 conscious female dogs administered perorally during 0-6 hr; assay type: ADME, organism-based, Canis lupus familiaris; conditions: dog, in vivo, po; summary of the method: as §2
# Canis familiaris [26] = species on record: Canis familiaris; assay: Urate excreted in female dogs during 0-6 hr; assay type: ADME, organism-based, Canis lupus familiaris; conditions: dog, in vivo; summary of the method: as §2
# [27] = Urate excreted in 6 Cebus monkey''s during 0-6 hr; assay type: ADME; conditions: in vivo; summary of the method: as §6
structure (smiles),measurement,setting,value
NS(=O)(=O)c1cc(C(=O)O)c(NCc2ccco2)cc1Cl [FUROSEMIDE],ED6,Mus musculus [1],5 mg/kg
same,Excretion,Canis familiaris [2],0.7 mg/kg
same,Na+ excretion,Mus musculus [3],7.9 m equiv kg-1
same,Na+ excretion,Mus musculus [4],3.7 m equiv kg-1
same,ED2,Rattus norvegicus [5],9.5 mg/kg
same,Na+ excretion,Mus musculus [6],11.5 m equiv kg-1
same,ED5,Canis familiaris [7],3.5 mg/kg
same,Excretion,[8],4.03 mg/kg
same,Na+ excretion,Canis familiaris [9],5.23 m equiv kg-1
C=C(CC)C(=O)c1ccc(OCC(=O)O)c(Cl)c1Cl [ETHACRYNIC ACID],Na+ excretion,Mus musculus [10],5.9 mequiv/kg
same,Na+ excretion,Mus musculus [11],3.2 mequiv/kg
same,Na+ excretion,Mus musculus [12],2.9 mequiv/kg
Cc1noc2c(Cl)c3c(cc12)CC(C(=O)O)O3 (stereo not drawn),ED2,Rattus norvegicus [5],40 mg/kg
same,ED6,Mus musculus [13],inactive
NS(=O)(=O)c1cc2c(cc1Cl)NCNS2(=O)=O [HYDROCHLOROTHIAZIDE],Na+ excretion,Mus musculus [14],6.7 m equiv kg-1
same,Na+ excretion,Mus musculus [15],4.5 m equiv kg-1
O=C(O)C1Cc2cc3c(-c4ccccc4F)noc3c(Cl)c2O1 (stereo in doubt; 30) [listing 1 of 2 here],ED6,Mus musculus [13],inactive
same,ED5,Canis familiaris [16],inactive
O=C(O)COc1ccc(C(=O)c2cccs2)c(Cl)c1Cl,Na+ excretion,Mus musculus [17],3.7 m equiv kg-1
same,Na+ excretion,Mus musculus [18],7.7 m equiv kg-1
same,Na+ excretion,Canis familiaris [19],1.54 m equiv kg-1
same,Na+ excretion,Mus musculus [20],6.3 m equiv kg-1
same,Excretion,Canis familiaris [21],0.8 mg/kg
same,Excretion,[8],11.81 mg/kg
NC(=O)C1Cc2cc3c(-c4ccccc4F)noc3c(Cl)c2O1 (stereo not drawn),ED6,Mus musculus [1],39 mg/kg
same,ED2,Rattus norvegicus [22],inactive
O=C(O)C1Cc2cc3c(-c4ccccc4F)noc3cc2O1 (stereo not drawn),ED6,Mus musculus [1],100 mg/kg
same,ED2,Rattus norvegicus [22],inactive
CCOC(=O)C1Cc2cc3c(-c4ccccc4F)noc3c(Cl)c2O1 (stereo not drawn),ED2,Rattus norvegicus [22],inactive
same,ED6,Mus musculus [13],inactive
CC1(c2ccccc2)Cc2cc(OCC(=O)O)c(Cl)c(Cl)c2C1=O (stereo not drawn) [INDACRINONE],Na+ excretion,Mus musculus [17],8 m equiv kg-1
same,ED6,Mus musculus [1],4.4 mg/kg
same,Na+ excretion,Mus musculus [23],12.6 m equiv kg-1
same,Na+ excretion,Mus musculus [12],4 m equiv kg-1
same,Excretion,Canis familiaris [24],0.71 mg/kg
same,Na+ excretion,Canis familiaris [25],1.44 m equiv kg-1
same,ED2,Rattus norvegicus [5],5.2 mg/kg
same,ED5,Canis familiaris [7],7.64 mg/kg
same,Excretion,[8],9.53 mg/kg
O=C(O)C1Cc2cc3c(-c4ccccc4F)noc3c(Cl)c2O1 (stereo in doubt; 30) [listing 2 of 2 here],Excretion,Canis familiaris [26],1.25 mg/kg
same,Na+ excretion,Mus musculus [3],3.2 m equiv kg-1
same,Na+ excretion,Mus musculus [4],2.8 m equiv kg-1
same,Na+ excretion,Mus musculus [6],3.5 m equiv kg-1
same,Excretion,[27],8.32 mg/kg
same,Na+ excretion,Canis familiaris [9],0.62 m equiv kg-1
O=C(O)C1Cc2cc3c(-c4cccs4)noc3c(Cl)c2O1 (stereo not drawn),ED2,Rattus norvegicus [5],>100 mg/kg
same,ED6,Mus musculus [13],inactive
CCc1noc2c(Cl)c3c(cc12)CC(C(=O)O)O3 (stereo not drawn),ED6,Mus musculus [1],6.8 mg/kg
same,ED2,Rattus norvegicus [5],3.8 mg/kg
same,ED5,Canis familiaris [16],inactive
CC(C)Cc1noc2c(Cl)c3c(cc12)CC(C(=O)O)O3 (stereo not drawn),ED6,Mus musculus [1],0.47 mg/kg
same,ED2,Rattus norvegicus [5],0.23 mg/kg
same,ED5,Canis familiaris [16],inactive
